Common to all, as to type: functional
The species named for assay [1] is Rattus norvegicus. The assay is described as follows: Ability of compound at 1 uM to potentiate GABA-mediated currents in cultured postnatal rat hippocampal neurons using whole-cell patch clamp method; NR=No response. In a few lines:
(§1)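 Cultured postnatal rat hippocampal neurons (pups 1-2 days old, 3-10 days in vitro) were whole-cell voltage-clamped at -60 mV and room temperature (~22 °C), with a CsCl/HEPES/EGTA pipette solution at pH 7.3. Compound plus 1 μM GABA was pressure-ejected for 200 ms, with DMSO <0.2% final. Peak current was normalized to 1 μM GABA alone on the same cell (100% = no change). N = cells.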
(In general: In patch-clamp work, channel activity is measured electrically.)

Assay [2] is filed under the species Rattus norvegicus. The assay is described as follows: Ability of compound at 10 uM for current activation in the absence of GABA in cultured postnatal rat hippocampal neurons using whole-cell patch clamp method; NR=No response. In a few lines: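 Whole-cell voltage clamp at -60 mV and ~22 °C in rat hippocampal cultures (postnatal pups, 3-10 days in vitro), with a CsCl-based pipette solution at pH 7.3. Compound alone, without GABA, was pressure-ejected for 200 ms (DMSO <0.2% final). The peak directly gated current was compared with the same cell's response to 1 μM GABA alone. N = cells.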

The species entered for assay [3] is Rattus norvegicus. Nature of the assay: Ability of compound at 1 uM to potentiate GABA-mediated currents in cultured postnatal rat hippocampal neurons using whole-cell patch clamp method. In a few lines: as §1
The species named for assay [4] is Rattus norvegicus. The assay is described as follows: Ability of compound at 1 uM for current activation in the absence of GABA in cultured postnatal rat hippocampal neurons using whole-cell patch clamp method.
Assay [5] is filed under the species Rattus norvegicus. The assay is described as follows: Ability of compound at 10 uM for current activation in the absence of GABA in cultured postnatal rat hippocampal neurons using whole-cell patch clamp method. In a few lines:
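Whole-cell voltage clamp at -60 mV, room temperature (~22 °C), on hippocampal neurons cultured 3-10 days from 1-2 day old albino rat pups. Pipette solution is CsCl-based, pH 7.3. Compound is applied at 10 µM in the absence of GABA (DMSO stock, final DMSO <0.2%) by 200 ms pressure ejection. Peak gated current is compared with the same cell's 1 µM GABA response. N = cells.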

Assay [6] is filed under the species Rattus norvegicus. Nature of the assay: Ability of compound at 1 uM for current activation in the absence of GABA in cultured postnatal rat hippocampal neurons using whole-cell patch clamp method; NR=No response.
For assay [7], the species on record is Rattus norvegicus. Nature of the assay: Ability of compound at 10 uM to potentiate GABA-mediated currents in cultured postnatal rat hippocampal neurons using whole-cell patch clamp method. The procedure, abridged:
as §1

For assay [8], the species on record is Rattus norvegicus. Nature of the assay: Effective concentration against current mediated by 1 uM GABA in cultured rat hippocampal neurons.

The source made the active and inactive calls. No cut-off for these calls is given here.

Here are results for 12 compounds from ChEMBL document CHEMBL1127035, “Neurosteroid analogues: structure-activity studies of benz[e]indene modulators of GABAA receptor function. 1. The effect of 6-methyl substitution on the electrophysiological activity of 7-substituted benz[e]indene-3-carbonitriles” (J Med Chem, 1993).

As for `C[C@]12CC[C@@H](O)C[C@@H]1CC[C@@H]1[C@@H]2CC[C@]2(C)[C@H](C#N)CC[C@@H]12`, the Response result in the assay listed under Rattus norvegicus [1] is “inactive”. The Gated current entry in the assay listed under Rattus norvegicus [2] is “inactive”.

Take `CC1(C)C2CC[C@@]3(C)C(CC[C@H]3C#N)C2CC[C@H]1CCO` (some centres not stated): the Response entry in the assay listed under Rattus norvegicus [1] was “inactive”. The Gated current result in the assay filed under Rattus norvegicus [2] is “inactive”.

Take `C[C@]12CC[C@@H](O)C[C@@H]1CC[C@@H]1[C@@H]2CC[C@]2(C)[C@@H](C#N)CC[C@@H]12`: the Response in the assay listed under Rattus norvegicus [3] worked out at 443%. For the same compound, the values for the Gated current in the assay listed under Rattus norvegicus [4] and in the assay filed under Rattus norvegicus [5] were 22% and 49%, respectively.

Consider `C[C@H]1C2CC[C@@]3(C)C(CC[C@@H]3C#N)C2CC[C@H]1CCO` (some centres not stated), for which the Response in the assay filed under Rattus norvegicus [3] worked out at 382%. The Gated current entry in the assay listed under Rattus norvegicus [6] was “inactive”. The compound further displayed a Gated current in the assay listed under Rattus norvegicus [5] of 26%.

`C[C@]12CCC3C[C@H](CCO)CCC3C1CC[C@H]2C#N` (some centres not stated): the Response entry in the assay listed under Rattus norvegicus [1] was “inactive”. Moreover, the Gated current entry in the assay filed under Rattus norvegicus [2] was “inactive”.

Take `C[C@@H]1C2CC[C@@]3(C)C(CC[C@@H]3C#N)C2CC[C@H]1CCO` (some centres not stated): the Response in the assay listed under Rattus norvegicus [7] is 244%. Also, the Response result in the assay filed under Rattus norvegicus [1] is “inactive”. For the same compound, in the assay listed under Rattus norvegicus [2], the Gated current result was “inactive”.

On to `C[C@]12CC[C@H]3[C@@H](CC[C@H]4C[C@H](O)CC[C@@H]43)[C@@H]1CC[C@@H]2C#N`, for which the Response in the assay listed under Rattus norvegicus [3] worked out at 372%. Further, the Gated current in the assay listed under Rattus norvegicus [4] is listed as 15%; in the assay filed under Rattus norvegicus [5] it was 38%.

For the compound `C[C@]12CC[C@H]3[C@@H](CC[C@H]4C[C@H](O)CC[C@@H]43)[C@@H]1CC[C@H]2C#N`, the Response result in the assay listed under Rattus norvegicus [1] was “inactive”. Further, the Gated current result in the assay filed under Rattus norvegicus [2] was “inactive”.

`C[C@]12CCC3C[C@H](CCO)CCC3C1CC[C@@H]2C#N` (some centres not stated): the Response in the assay listed under Rattus norvegicus [3] is recorded as 255%. In addition, in the assay listed under Rattus norvegicus [2], the Gated current result is “inactive”.

In the case of `CC1(C)C2CC[C@@]3(C)C(CC[C@@H]3C#N)C2CC[C@H]1CCO` (some centres not stated), the Response in the assay listed under Rattus norvegicus [3] stood at 220%. Also, the Gated current entry in the assay filed under Rattus norvegicus [2] is “inactive”.

Consider `C[C@@H]1C2CC[C@@]3(C)C(CC[C@H]3C#N)C2CC[C@H]1CCO` (some centres not stated), for which the Response result in the assay filed under Rattus norvegicus [1] is “inactive”. Also, the Gated current result in the assay listed under Rattus norvegicus [2] was “inactive”.

Consider `CC(=O)[C@H]1CCC2C3CC[C@@H](CCO)CC3CC[C@@]21C` (some centres not stated), for which the EC50 – broadly, the concentration that produces a half-maximal response – in the assay listed under Rattus norvegicus [8] worked out at 200 nM.
